According to ChEMBL document CHEMBL5226344, “A Chemical Strategy for Intracellular Arming of an Endogenous Broad-Spectrum Antiviral Nucleotide” (J Med Chem, 2021):
pIC50: −log10 of the molar value. Active and inactive are the calls of the source. The rule behind the calls is not given here.

What was measured:
[1] = tested on: Vero; test: Cytotoxicity against African green monkey Vero cells assessed as reduction in cell viability at 0.1 to 1 mM incubated for 2 days by Alamar Blue assay; format: toxicity, cell-based; conditions: chlorocebus sabaeus, 48 h, 1000 µM, dose 0.1-1 mM, time 2 day
Outline: (§1)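 HUH7 (2,000 cells/well) or Vero (1,500 cells/well) seeded in 10% FBS medium, 24 h; serially diluted compound added (final DMSO 0.5%); incubated 2 or 5 days; Alamar blue added 2 h before read; fluorescence minus no-cell background, normalized to DMSO control; technical triplicates, at least three biological replicates.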

[2] = tested on: West Nile virus; test: (§2) Antiviral activity against West Nile virus infected in human Huh7.5 cells assessed as reduction in virus-induced cytopathic effect at 0.1 to 1 mM cells were pretreated with compound for 24 hrs followed by drug removal and subsequent viral infection for 1 hr and later incubated with compound and measured at 3 days post-infection; format: functional, organism-based; conditions: dose 0.1-1 mM, time 3.0 day
Outline: (§3)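 Cells grown in DMEM with 2% FBS, pretreated 24 h before confluency with media containing 0, 0.1 or 1 mM compound (diluted from DMSO stocks). Media removed, WNV (2003 crow isolate) added at MOI 0.1 for 1 h, then washed 3x with HBSS. Drug-containing overlay applied, 37°C, 5% CO2, 3 days. Media harvested, titre by plaque titration, triplicate. One-way ANOVA with Dunnett's test.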

[3] = tested on: West Nile virus; test: as §2, with “African green monkey Vero” for “human Huh7.5”; format: functional, organism-based; conditions: dose 0.1-1 mM, time 3.0 day
[4] = tested on: West Nile virus; test: as §2, with “Huh-7” for “Huh7.5”; format: functional, organism-based; conditions: dose 0.1-1 mM, time 3.0 day; outline: as §3
[5] = Drug metabolism in human Huh-7 cells expressing HINT1 assessed as ddhCTP level at 100 uM incubated for 24 hrs measured per 5 million cells by mass spectrometry (Rvb <0.01 nmol); conditions: huh-7, 24 h
[6] = tested on: Huh-7; test: Cytotoxicity against human Huh-7 cells assessed as reduction in cell viability at 0.1 to 1 mM incubated for 2 days by Alamar Blue assay; format: toxicity, cell-based; conditions: huh-7, 48 h, 1000 µM, dose 0.1-1 mM, time 2 day; outline: as §1
[7] = tested on: Zika virus; test: (§4) Competitive inhibition of Zika virus RNA-dependent RNA polymerase assessed as chain termination by measuring inhibition of full length RNA production in presence of 10 uM CTP by primer extension assay based PAGE analysis
Outline: (§5)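 Purified ZIKV NS5 RdRp (1 μM), E. coli-expressed ubiquitin fusion with C-terminal His tag. Assembled 30 min at 30 °C with pGGC RNA primer, 20-nt RNA template, ATP, GTP and [α-32P]-ATP in HEPES pH 7.5 buffer with Mg2+. Started with UTP, 10 μM CTP and ddhCTP 0–5000 μM, 5 min, EDTA quench. Full-length RNA scored by denaturing 23% PAGE. IC50 from curve fits, 3 independent repeats.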

[8] = as §4; outline: as §5
[9] = tested on: Zika virus; test: Antiviral activity against Zika virus PRABC59 infected in African green monkey Vero cells assessed as reduction in virus-induced cytopathic effect at 0.1 to 1 mM cells were pretreated with compound for 24 hrs followed by drug removal and subsequent viral infection for 1 hr and later incubated with compound and measured at 4 days post-infection; format: functional, organism-based; conditions: dose 0.1-1 mM, time 5.0 day
[10] = Drug metabolism in human Huh-7 cells transfected with HINT1 assessed as intracellular concentration of ddhCTP at 100 uM incubated for 24 hrs by mass spectrometry; format: ADME, cell-based; conditions: huh-7, 24 h
[11] = Metabolic stability of the compound in human plasma assessed as parent compound remaining at 2 uM measured upto 2 hrs by LC-MS analysis; format: ADME, cell-free
Outline: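 Pooled human plasma (3 male, 3 female), pH 7.4, spiked to 2 μM final; 37°C; sampled at 0, 10, 30, 60, 120 min; quenched with MeCN:MeOH containing tolbutamide and labetalol; LC-MS peak-area ratio versus internal standards, percent remaining relative to t0; propantheline as positive control.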

[12] = tested on: Zika virus; test: (§6) Antiviral activity against Zika virus PRABC59 infected in human Huh-7 cells assessed as log reduction in plaque forming units at 0.1 mM cells were pretreated with compound for 24 hrs followed by drug removal and subsequent viral infection for 1 hr and later incubated with compound and measured at 4 days post-infection; format: functional; conditions: time 5 day
Outline: (§7)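 Cells in 24-well plates (2% FBS medium) pretreated 24 h with compound in medium (0, 0.1, 1 mM), medium removed, infected at MOI 0.1 for 1 h, washed three times, overlaid with drug-containing medium; 37°C, 5% CO2 for 3 days (WNV, 2003 crow isolate) or 4 days (ZIKV PRABC59); supernatant titered by plaque assay; triplicates; one-way ANOVA with Dunnett's test.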

[13] = tested on: Zika virus; test: as §6, with “Huh7.5” for “Huh-7”; format: functional; parameters: dose or concentration left out as unconfirmed; conditions: time 5 day
[14] = Apparent permeability across apical to basolateral side in human Caco-2 cells at 2 to 10 uM incubated for 2 hrs […]; format: ADME, cell-based; conditions: dose 2-10 µM
Outline: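 Caco-2 monolayers grown 21-28 days; compound at 2 or 10 μM in HBSS/10 mM HEPES pH 7.4 (DMSO <1%); 2 h at 37°C, 5% CO2; donor and receiver quantified by LC-MS against internal standard; monolayer integrity by Lucifer Yellow; Papp from receiver accumulation rate, volume, area 0.0804 cm2 and initial donor concentration.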

[15] = tested on: West Nile virus; test: (§8) Antiviral activity against West Nile virus infected in human Huh7.5 cells assessed as log reduction in plaque forming units at 1 mM cells were pretreated with compound for 24 hrs followed by drug removal and subsequent viral infection for 1 hr and later incubated with compound and measured at 3 days post-infection; format: functional; conditions: time 4 day; outline: as §7
[16] = Stability of the compound in simulated gastric fluid assessed as parent compound remaining at 200 uM measured after 6 hrs by LC-MS/MS analysis; format: physicochemical; conditions: read-out: Stability
[17] = Cytotoxicity against African green monkey Vero cells assessed as cell viability at 1 mM incubated for 5 days by Alamar Blue assay; format: toxicity, cell-based; conditions: chlorocebus sabaeus, time 5 day, read-out: Activity; outline: as §1
[18] = Cytotoxicity against human Huh-7 cells assessed as cell viability at 1 mM incubated for 5 days by Alamar Blue assay; format: toxicity, cell-based; conditions: time 5 day, read-out: Activity; outline: as §1
[19] = tested on: West Nile virus; test: as §8, with “Huh-7” for “Huh7.5”; format: functional; conditions: time 4 day; outline: as §7

SMILES	Activity [1]	Activity [2]	Activity [3]	Activity [4]	Drug metabolism [5] [nmol]	Activity [6]	inhibition [7]	pIC50 [8]	Activity [9]	Drug metabolism [10] [mM]	Stability [11] [%]	Activity [12] [log10PFU/ml]	Activity [13] [log10PFU/ml]	Papp A→B at 2 h, up to 10 µM [14] [×10⁻⁶ cm/s]	Activity [15] [log10PFU/ml]	remaining at 6 h, 200 µM [16] [%]	viability at 120 h, 1000 µM [17] [%]	viability at 120 h, 1000 µM [18] [%]	Activity [19] [log10PFU/ml]
Nc1ccn([C@@H]2OC(CO)=C[C@H]2O)c(=O)n1	Non-Toxic	inactive	inactive	inactive	0.13	Non-Toxic	–	–	–	–	–	–	–	–	–	–	–	–	–
Nc1ccn([C@@H]2OC(COP(=O)(O)OP(=O)(O)OP(=O)(O)O)=C[C@H]2O)c(=O)n1	–	–	–	–	–	–	Dose-Dependent Effect	3.49	–	–	–	–	–	–	–	–	–	–	–
CC(C)OC(=O)[C@H](C)N[P@@](=O)(OCC1=C[C@@H](O)[C@H](n2ccc(N)nc2=O)O1)Oc1ccccc1	Non-Toxic	–	inactive	–	3.8	Non-Toxic	–	–	inactive	> 1	> 87	>1	>1	0.03	>4	76	> 60	> 60	>4
